“And” between values parts separate entries of the source, which are not always exact repeats. Identical values can stand only once.
System: HEK-293T
Experiment: Multiplex assay against HEK293T
Assay type: toxicity, cell-based
Settings: human, number of replicates 2
Outline: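 Imaging took place on a CQ1 microscope at 37°C and 5% CO2 once compound had been added to live cells stained at seeding with Hoechst33342, BioTracker Green Microtubule Cytoskeleton Dye, MitoTracker Red and Annexin V Alexa Fluor 680. CellPathfinder machine-learning gating classed cells as Hoechst high-intensity objects or normal cells, classed normal cells as having healthy, pyknosed or fragmented nuclei, and classed pyknosed cells as mitotic or apoptotic. Tubulin, mitochondrial-mass and membrane-permeability phenotypes are per cents of the healthy-nucleus cells.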

[1] = 12 h, 1 µM, compound concentration 1 uM
[2] = 12 h, 10 µM, compound concentration 10 uM
[3] = 24 h, 1 µM, compound concentration 1 uM
[4] = 24 h, 10 µM, compound concentration 10 uM
[5] = 48 h, 1 µM, compound concentration 1 uM
[6] = 48 h, 10 µM, compound concentration 10 uM

## CC(C)N1CCN(Cc2cnc(-c3cc(-c4cccc5[nH]ccc45)cc4[nH]ncc34)o2)CC1 [NEMIRALISIB]
[1]
  Population Apoptotic (%): 45% and 59%
  Population Fragmented Nuclei (%): 5% and 3%
  Population Healthy Nuclei (%): 77% and 74%
  Population Hoechst High Intensity Objects (%): 12% and 13%
  Population Membrane Permeable-Phenotype (%): 4% and 2%
  Population Mitochondria Different-Phenotype (%): 18% and 22%
  Population Mitotic Cells (%): 54% and 40%
  Population Normal (%): 87% and 86%
  Population Pyknosed Nuclei (%): 16% and 21%
  Population Tubulin-Different-Phenotype (%): 69% and 70%
  Total Cell Count: 748 and 665
[2]
  Population Apoptotic (%): 62% and 64%
  Population Fragmented Nuclei (%): 2% and 3%
  Population Healthy Nuclei (%): 87% and 84%
  Population Hoechst High Intensity Objects (%): 11% and 7%
  Population Membrane Permeable-Phenotype (%): 5% and 3%
  Population Mitochondria Different-Phenotype (%): 46% and 61%
  Population Mitotic Cells (%): 37% and 35%
  Population Normal (%): 88% and 92%
  Population Pyknosed Nuclei (%): 9% and 12%
  Population Tubulin-Different-Phenotype (%): 98%
  Total Cell Count: 425 and 404
[3]
  Population Apoptotic (%): 52% and 61%
  Population Fragmented Nuclei (%): 10% and 6%
  Population Healthy Nuclei (%): 75% and 74%
  Population Hoechst High Intensity Objects (%): 9% and 11%
  Population Membrane Permeable-Phenotype (%): 2%
  Population Mitochondria Different-Phenotype (%): 7% and 8%
  Population Mitotic Cells (%): 47% and 38%
  Population Normal (%): 90% and 88%
  Population Pyknosed Nuclei (%): 13% and 19%
  Population Tubulin-Different-Phenotype (%): 40% and 42%
  Total Cell Count: 1140 and 951
[4]
  Population Apoptotic (%): 50% and 57%
  Population Fragmented Nuclei (%): 3%
  Population Healthy Nuclei (%): 85% and 78%
  Population Hoechst High Intensity Objects (%): 18% and 14%
  Population Membrane Permeable-Phenotype (%): 3%
  Population Mitochondria Different-Phenotype (%): 39% and 57%
  Population Mitotic Cells (%): 50% and 42%
  Population Normal (%): 81% and 85%
  Population Pyknosed Nuclei (%): 11% and 17%
  Population Tubulin-Different-Phenotype (%): 94% and 96%
  Total Cell Count: 468 and 473
[5]
  Population Apoptotic (%): 21% and 33%
  Population Fragmented Nuclei (%): 17% and 10%
  Population Healthy Nuclei (%): 78% and 84%
  Population Hoechst High Intensity Objects (%): 10%
  Population Membrane Permeable-Phenotype (%): 6% and 2%
  Population Mitochondria Different-Phenotype (%): 0% and 1%
  Population Mitotic Cells (%): 78% and 66%
  Population Normal (%): 89%
  Population Pyknosed Nuclei (%): 4%
  Population Tubulin-Different-Phenotype (%): 19%
  Total Cell Count: 2776 and 2131
[6]
  Population Apoptotic (%): 51% and 60%
  Population Fragmented Nuclei (%): 8% and 7%
  Population Healthy Nuclei (%): 84% and 85%
  Population Hoechst High Intensity Objects (%): 11% and 15%
  Population Membrane Permeable-Phenotype (%): 6% and 7%
  Population Mitochondria Different-Phenotype (%): 28% and 18%
  Population Mitotic Cells (%): 48% and 40%
  Population Normal (%): 88% and 84%
  Population Pyknosed Nuclei (%): 6% and 7%
  Population Tubulin-Different-Phenotype (%): 86% and 80%
  Total Cell Count: 815 and 665

## CC(=O)O[C@H]1C(=O)[C@@]2(C)[C@H]([C@H](OC(=O)c3ccccc3)[C@]3(O)C[C@H](OC(=O)[C@H](O)[C@@H](NC(=O)c4ccccc4)c4ccccc4)C(C)=C1C3(C)C)[C@]1(OC(C)=O)CO[C@@H]1C[C@@H]2O [PACLITAXEL]
[2]
  Population Apoptotic (%): 60% and 50% and 49% and 45%
  Population Fragmented Nuclei (%): 3% and 1% and 2%
  Population Healthy Nuclei (%): 74% and 80% and 77%
  Population Hoechst High Intensity Objects (%): 6% and 9% and 5% and 7%
  Population Membrane Permeable-Phenotype (%): 0%
  Population Mitochondria Different-Phenotype (%): 48% and 39% and 43% and 50%
  Population Mitotic Cells (%): 39% and 49% and 50% and 54%
  Population Normal (%): 93% and 90% and 94% and 92%
  Population Pyknosed Nuclei (%): 22% and 17% and 20%
  Population Tubulin-Different-Phenotype (%): 52% and 56% and 58% and 57%
  Total Cell Count: 418 and 518 and 523 and 401
[4]
  Population Apoptotic (%): 65% and 51% and 71% and 68%
  Population Fragmented Nuclei (%): 3% and 4% and 2%
  Population Healthy Nuclei (%): 81% and 82% and 77%
  Population Hoechst High Intensity Objects (%): 9% and 12% and 10% and 8%
  Population Membrane Permeable-Phenotype (%): 0%
  Population Mitochondria Different-Phenotype (%): 45% and 43% and 58%
  Population Mitotic Cells (%): 35% and 48% and 28% and 31%
  Population Normal (%): 90% and 87% and 89% and 91%
  Population Pyknosed Nuclei (%): 15% and 14% and 18%
  Population Tubulin-Different-Phenotype (%): 56% and 47%
  Total Cell Count: 442 and 490 and 384 and 517
[6]
  Population Apoptotic (%): 71% and 81% and 64% and 73%
  Population Fragmented Nuclei (%): 3% and 2% and 4%
  Population Healthy Nuclei (%): 88% and 89% and 84% and 83%
  Population Hoechst High Intensity Objects (%): 11% and 9%
  Population Membrane Permeable-Phenotype (%): 0%
  Population Mitochondria Different-Phenotype (%): 44% and 41% and 50%
  Population Mitotic Cells (%): 28% and 18% and 35% and 26%
  Population Normal (%): 88% and 90%
  Population Pyknosed Nuclei (%): 7% and 10% and 13%
  Population Tubulin-Different-Phenotype (%): 59% and 58% and 62%
  Total Cell Count: 478 and 469 and 500 and 350

Reference: ChEMBL document CHEMBL5303300, “EUbOPEN Chemogenomics Library - Multiplex” (2023)
